Results as given in ChEMBL document CHEMBL3271964, “Synthesis and biological activity of new 2-nitroimidazole derivatives” (J Med Chem, 1978).
Values after ≈ are worked out from the molar mass of the structure shown. Active and inactive are the calls of the source.

Experiments:
[1] = test system: Staphylococcus aureus; experiment: Antimicrobial activity against Staphylococcus aureus Tour by microtitre method; assay type: functional
[2] = test system: Streptococcus pyogenes; experiment: Antimicrobial activity against Streptococcus pyogenes C 203 by microtitre method; assay type: functional
[3] = test system: Clostridium perfringens; experiment: Antimicrobial activity against Clostridium perfringens ISS 30543 by broth dilution method; assay type: functional
[4] = test system: Mycoplasmoides gallisepticum; experiment: Antimicrobial activity against Mycoplasma gallisepticum S6 Weybridge by broth dilution method; assay type: functional
[5] = test system: Trichomonas vaginalis; experiment: Antimicrobial activity against Trichomonas vaginalis by broth dilution method; assay type: functional
[6] = Therapeutic index, ratio of LD50 for po dosed mouse to ED50 for Trichomonas vaginalis infected in po dosed mouse; assay type: organism-based; details: in vivo, read-out: Ratio LD50/ED50
In short: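 Ratio of two mouse values, both dosed orally. The LD50 comes from acute toxicity, with compounds suspended in aqueous 0.5% Methocel 90-HG. The ED50 comes from subcutaneous T. vaginalis infection treated orally. The ED50 vehicle varied by compound: suspension in aqueous 0.75% sodium carboxymethylcellulose, DMF-H2O, DMF-phosphate buffer pH 7.38, or H2O.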

[7] = test system: Mus musculus; experiment: Toxicity in CF1 mouse assessed as reduction in curiosity at 10 to 600 mg/kg, po by Irwin test; assay type: organism-based; parameters: dose 10-600 mg/kg, route oral; details: in vivo
In short: (§1)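 Irwin observational method in male CF1 mice (19–22 g). Oral dosing of a suspension in 0.5% Methocel 90-HG at 10 mL/kg, up to 600 mg/kg; controls received saline. Directly observable behavioural and autonomic changes were scored, with the threshold dose for onset recorded.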

[8] = test system: Mus musculus; experiment: Toxicity in CF1 mouse assessed as reduction in spontaneous activity at 10 to 600 mg/kg, po by Irwin test; assay type: organism-based; parameters: dose 10-600 mg/kg, route oral; details: in vivo; in short: as §1
[9] = test system: Mus musculus; experiment: Toxicity in CF1 mouse assessed as reduction in body tone at 10 to 600 mg/kg, po by Irwin test; assay type: organism-based; parameters: dose 10-600 mg/kg, route oral; details: in vivo; in short: as §1
[10] = test system: Mus musculus; experiment: Toxicity in CF1 mouse assessed as reduction in heart rate at 10 to 600 mg/kg, po by Irwin test; assay type: organism-based; parameters: dose 10-600 mg/kg, route oral; details: in vivo; in short: as §1
[11] = test system: Mus musculus; experiment: Toxicity in CF1 mouse assessed as reduction in respiratory rate at 10 to 600 mg/kg, po by Irwin test; assay type: organism-based; parameters: dose 10-600 mg/kg, route oral; details: in vivo; in short: as §1
[12] = test system: Mus musculus; experiment: Toxicity in CF1 mouse assessed as reduction in opening of eyelid at 10 to 600 mg/kg, po by Irwin test; assay type: organism-based; parameters: dose 10-600 mg/kg, route oral; details: in vivo; in short: as §1
[13] = test system: Mus musculus; experiment: Toxicity in CF1 mouse assessed as flaccid paralysis at 600 mg/kg, po by Irwin test; assay type: organism-based; parameters: dose 600 mg/kg, route oral; details: in vivo; in short: as §1
[14] = test system: Mus musculus; experiment: Toxicity in CF1 mouse assessed as change in sleeping time at 300 mg/kg, po administered 30 mins prior to hexobarbital sodium challenge relative to vehicle-treated control; assay type: organism-based; parameters: dose 300 mg/kg, route oral; details: in vivo, 0.5 h
In short: (§2)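 Male CF1 mice (19–22 g), groups of 30, given oral doses as a 0.5% Methocel 90-HG suspension at 10 mL/kg; saline controls (90 animals). Hexobarbital sodium 75 mg/kg ip given 30 min later, at 25–26 °C. Sleeping time given as mean ± SE and as % change vs controls; Dunnett's t test.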

[15] = test system: Mus musculus; experiment: Toxicity in CF1 mouse assessed as change in sleeping time at 600 mg/kg, po administered 30 mins prior to hexobarbital sodium challenge relative to vehicle-treated control; assay type: organism-based; parameters: dose 600 mg/kg, route oral; details: in vivo, 0.5 h; in short: as §2
[16] = test system: Mus musculus; experiment: Inhibition of strychine sulfate/pentetrazole-induced death in CF1 mouse at 300 to 600 mg/kg, po administered 60 mins prior to strychine sulfate/pentetrazole challenge; assay type: functional, organism-based
[17] = test system: Mus musculus; experiment: Toxicity in CF1 mouse assessed as ataxia at 10 to 600 mg/kg, po by Irwin test; assay type: organism-based; parameters: dose 10-600 mg/kg, route oral; details: in vivo; in short: as §1
[18] = test system: Mus musculus; experiment: Toxicity in CF1 mouse assessed as cyanosis at 10 to 600 mg/kg, po by Irwin test; assay type: organism-based; parameters: dose 10-600 mg/kg, route oral; details: in vivo; in short: as §1
[19] = test system: Trichomonas vaginalis; experiment: Antimicrobial activity against Trichomonas vaginalis infected in po dosed mouse; assay type: functional
In short: (§3)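 Mice infected subcutaneously, then dosed orally. Vehicle depended on compound: suspension in aqueous 0.75% sodium carboxymethylcellulose, DMF-H₂O, DMF-phosphate buffer pH 7.38, or water. ED₅₀ determined, with metronidazole run in parallel. The relative value is ED₅₀ (test) / ED₅₀ (metronidazole).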

[20] = test system: Trichomonas vaginalis; experiment: Antimicrobial activity against Trichomonas vaginalis infected in po dosed mouse relative to metronidazole; assay type: functional; in short: as §3
[21] = Acute toxicity in po dosed mouse; assay type: organism-based; details: in vivo
In short: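 Acute toxicity in mice by the oral route. Compounds were given as suspensions in aqueous 0.5% Methocel 90-HG.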

[22] = test system: Rattus norvegicus; experiment: Inhibition of carrageenan-induced edema in rat; assay type: functional, organism-based
[23] = test system: Rattus norvegicus; experiment: Effect on pressor response in conscious normotensive rat up to 50 mg/kg; assay type: functional, organism-based; parameters: dose 50 mg/kg
[24] = test system: Mus musculus; experiment: Toxicity in CF1 mouse assessed as reduction in curiosity at 60 to 600 mg/kg, po by Irwin test; assay type: organism-based; parameters: dose 60-600 mg/kg, route oral; details: in vivo; in short: as §1
[25] = test system: Mus musculus; experiment: Toxicity in CF1 mouse assessed as reduction in spontaneous activity at 60 to 600 mg/kg, po by Irwin test; assay type: organism-based; parameters: dose 60-600 mg/kg, route oral; details: in vivo; in short: as §1
[26] = test system: Mus musculus; experiment: Toxicity in CF1 mouse assessed as reduction in opening of eyelid at 60 to 600 mg/kg, po by Irwin test; assay type: organism-based; parameters: dose 60-600 mg/kg, route oral; details: in vivo; in short: as §1
[27] = test system: Mus musculus; experiment: Toxicity in CF1 mouse assessed as reduction in body tone at 60 to 600 mg/kg, po by Irwin test; assay type: organism-based; parameters: dose 60-600 mg/kg, route oral; details: in vivo; in short: as §1
[28] = test system: Mus musculus; experiment: Toxicity in CF1 mouse assessed as reduction in heart rate at 60 to 600 mg/kg, po by Irwin test; assay type: organism-based; parameters: dose 60-600 mg/kg, route oral; details: in vivo; in short: as §1
[29] = test system: Mus musculus; experiment: Toxicity in CF1 mouse assessed as reduction in respiratory rate at 60 to 600 mg/kg, po by Irwin test; assay type: organism-based; parameters: dose 60-600 mg/kg, route oral; details: in vivo; in short: as §1
[30] = test system: Mus musculus; experiment: Toxicity in CF1 mouse assessed as change in sleeping time at 250 mg/kg, po administered 30 mins prior to hexobarbital sodium challenge relative to vehicle-treated control; assay type: organism-based; parameters: dose 250 mg/kg, route oral; details: in vivo, 0.5 h; in short: as §2
[31] = test system: Mus musculus; experiment: Toxicity in CF1 mouse assessed as change in sleeping time at 500 mg/kg, po administered 30 mins prior to hexobarbital sodium challenge relative to vehicle-treated control; assay type: organism-based; parameters: dose 500 mg/kg, route oral; details: in vivo, 0.5 h; in short: as §2
[32] = test system: Mus musculus; experiment: Inhibition of strychine sulfate/pentetrazole-induced death in CF1 mouse at 250 to 500 mg/kg, po administered 60 mins prior to strychine sulfate/pentetrazole challenge; assay type: functional, organism-based
[33] = test system: Mus musculus; experiment: Toxicity in CF1 mouse assessed as ataxia at 60 to 600 mg/kg, po by Irwin test; assay type: organism-based; parameters: dose 60-600 mg/kg, route oral; details: in vivo; in short: as §1
[34] = test system: Mus musculus; experiment: Toxicity in CF1 mouse assessed as cyanosis at 60 to 600 mg/kg, po by Irwin test; assay type: organism-based; parameters: dose 60-600 mg/kg, route oral; details: in vivo; in short: as §1

Structure (SMILES) | MIC [1] | MIC [2] | MIC [3] | MIC [4] | MIC [5] | selectivity ratio [6] | ED50 [19] | Ratio ED50 [20] | LD50 [21] | further results
Cc1ncc([N+](=O)[O-])n1CCO [METRONIDAZOLE] | > 300 µg/mL | > 300 µg/mL | 0.6 µg/mL (≈ 3.51 µM) | > 300 µg/mL | 5 µg/mL (≈ 29.2 µM) | 658 | – | – | – | Activity [7]: Toxic; Activity [8]: Toxic; Activity [9]: Toxic; Activity [10]: Toxic; Activity [11]: Toxic; Activity [12]: Toxic; Activity [13]: Toxic; Activity [14]: 29.2%; Activity [15]: 55.9%; inhibition [16]: Active; Activity [17]: Toxic; Activity [18]: Toxic
O=[N+]([O-])c1cncn1CCN1CCOCC1 [NIMORAZOLE] | > 300 µg/mL | > 300 µg/mL | 0.6 µg/mL (≈ 2.65 µM) | > 300 µg/mL | 12.5 µg/mL (≈ 55.3 µM) | 40 | 37.9 mg/kg | 4.66 | 1530 mg/kg | –
Cn1c(C(C)(C)OC(=O)Oc2ccccc2)cnc1[N+](=O)[O-] | 100 µg/mL (≈ 328 µM) | 100 µg/mL (≈ 328 µM) | 10 µg/mL (≈ 32.8 µM) | > 100 µg/mL | 2 µg/mL (≈ 6.55 µM) | 1970 | – | 0.28 | – | inhibition [22]: inactive; Activity [23]: inactive; Activity [24]: Toxic; Activity [25]: Toxic; Activity [26]: Toxic; Activity [27]: Toxic; Activity [28]: Toxic; Activity [29]: Toxic; Activity [30]: 15.5%; Activity [31]: 18.1%; inhibition [32]: Active; Activity [33]: Toxic; Activity [34]: Toxic
CCS(=O)(=O)CCn1c([N+](=O)[O-])cnc1C [TINIDAZOLE] | 300 µg/mL (≈ 1210 µM) | > 300 µg/mL | 0.3 µg/mL (≈ 1.21 µM) | > 300 µg/mL | 3.1 µg/mL (≈ 12.5 µM) | 1280 | 2.5 mg/kg | 0.43 | 3200 mg/kg | –
Cn1c(C(C)(C)OC(=O)NN)cnc1[N+](=O)[O-] | > 100 µg/mL | 100 µg/mL (≈ 411 µM) | 3.1 µg/mL (≈ 12.7 µM) | 25 µg/mL (≈ 103 µM) | 100 µg/mL (≈ 411 µM) | 141 | 4.67 mg/kg | 0.33 | 660 mg/kg | –
COC(C)(C)c1cnc([N+](=O)[O-])n1C | > 100 µg/mL | > 100 µg/mL | 5 µg/mL (≈ 25.1 µM) | > 100 µg/mL | 5 µg/mL (≈ 25.1 µM) | 99 | 8.12 mg/kg | 0.81 | 805 mg/kg | –
Cn1c(C(C)(C)OC(=O)c2ccccc2)cnc1[N+](=O)[O-] | 100 µg/mL (≈ 346 µM) | 100 µg/mL (≈ 346 µM) | 3.1 µg/mL (≈ 10.7 µM) | 50 µg/mL (≈ 173 µM) | > 100 µg/mL | – | 16.2 mg/kg | 1.62 | – | –
